Assay outcomes: PubChem, several laboratories
A selection: hits, their analogues and other compounds. The true share with any hit is near 2.6%.
NPY-Y2 antag = antagonists of human neuropeptide Y receptor Y2; P49146; AID 793; NPY-Y2 expressing cells, antagonist mode; inhibition, % at 2.7 µM; 140,000 compounds, 0.99% hits; in the data active means inhibition above about 17%
Target sequence (P49146 whole entry, looked up): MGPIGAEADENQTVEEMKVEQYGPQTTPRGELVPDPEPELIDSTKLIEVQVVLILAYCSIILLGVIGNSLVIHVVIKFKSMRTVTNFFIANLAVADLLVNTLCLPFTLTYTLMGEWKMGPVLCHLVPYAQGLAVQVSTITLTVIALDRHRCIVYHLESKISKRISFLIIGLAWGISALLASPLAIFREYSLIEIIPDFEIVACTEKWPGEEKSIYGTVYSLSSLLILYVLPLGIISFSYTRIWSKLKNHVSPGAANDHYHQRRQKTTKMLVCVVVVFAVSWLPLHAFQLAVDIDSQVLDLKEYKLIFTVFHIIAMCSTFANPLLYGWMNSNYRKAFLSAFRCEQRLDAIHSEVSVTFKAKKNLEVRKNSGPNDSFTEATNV
NPY-Y1 PAM-ag = potentiates or activates human NPY-Y1 receptor; activation, % at 3.6 µM; NPY-Y1 expressing cells, potentiator/agonist activation; P25929; AID 1304; 220,000 compounds, 0.37% hits; in the data active means activation above about 33%, passing the limit was not always enough;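 further: cells stimulated with NPY at EC10 then isoproterenol at EC100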
Target sequence (P25929 whole entry, looked up): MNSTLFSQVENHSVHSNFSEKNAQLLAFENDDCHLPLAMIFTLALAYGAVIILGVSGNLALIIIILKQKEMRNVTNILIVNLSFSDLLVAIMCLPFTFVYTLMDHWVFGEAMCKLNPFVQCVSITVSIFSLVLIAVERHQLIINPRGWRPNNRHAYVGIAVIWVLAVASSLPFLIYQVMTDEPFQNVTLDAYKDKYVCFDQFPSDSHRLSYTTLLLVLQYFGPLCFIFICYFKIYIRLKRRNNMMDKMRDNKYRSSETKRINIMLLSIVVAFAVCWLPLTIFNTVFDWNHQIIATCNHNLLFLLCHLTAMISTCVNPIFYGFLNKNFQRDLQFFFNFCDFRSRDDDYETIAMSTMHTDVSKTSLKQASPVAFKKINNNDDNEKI
bCat nuc transl = beta-catenin nuclear translocation modulation | nuclear translocation activity, % at 5 µM | 190,000 compounds, 0.3% hits | HeLa beta-catenin nuclear translocation, immunofluorescence imaging | AID 1665;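 active means nuclear translocation activity above 50% at 5 µM, with a well cell count of 50 or more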;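 further: per-cell ratio of nuclear to cytoplasmic median beta-catenin stain intensity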
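Test system: human HeLa cells, endogenous beta-catenin. Times: 24 h compound exposure, 37°C. Measured by: beta-catenin immunofluorescence imaging with DAPI.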
NPY2 pot ag = potentiates or activates human NPY-Y2 receptor. P49146. cells expressing NPY-Y2, potentiator/agonist read-out. activation, % at 3.6 µM. 220,000 compounds, 0.45% hits. AID 1359; in the data active means activation above about 27%;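 further: cells stimulated with NPY near EC25 plus isoproterenol at EC100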
MT stabilize HCS = microtubule stabilizers in HeLa cells | HeLa tubulin immunostaining HCS, 24 h; share of cells brighter than vehicle mean+2SD | % tubulin-high responders, % at 10 µM | 200,000 compounds, 0.83% hits | AID 2205;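 active means plate Z-score above 3 for both tubulin-high and condensed-nucleus cell shares, with cell loss under 80%, at 10 µM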;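 further: anti alpha tubulin signal scored within the nucleus-defined area of each cell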
NPY-Y1 antag = antagonists of human neuropeptide Y receptor Y1 | P25929 | HEK293-CNG Y1 cells, membrane potential fluorescence; NPY at EC95, then isoproterenol | inhibition, % at 3.6 µM | 200,000 compounds, 1% hits;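 active means inhibition above the campaign mean inhibition of all tested compounds plus 3 SD, cut at about 20% in these data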
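Test system: HEK293 cells co-expressing NPY Y1 receptor and cyclic-nucleotide gated channel; Also added: NPY (25 nM), isoproterenol (1 µM), Ro 20-1724 (25 µM); Compound dosing: one concentration, 3.6 µM, in 0.4% DMSO; Timing: dye 3 h, compound 60 min room temperature, stimulation 45 min; Technique: Membrane-potential fluorescent dye readout.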
NPY-Y1 confirm = human NPY-Y1 potentiation or agonism, confirmation | 280 compounds, 20% hits | cell-based NPY-Y1 potentiator/agonist assay | activation, % at 3.6 µM | shares compounds with NPY-Y1 PAM-ag; in the data active means activation above about 45%;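 further: cells challenged with NPY at its EC10 plus isoproterenol stimulus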
NPY-Y2 counter = potentiates or activates NPY-Y2, counter-screen for NPY-Y1 hits; shares compounds with NPY-Y1 PAM-ag; HEK293-CNG cells, membrane-potential fluorescence (FLIPR), 1536-well; activation, % at 3.6 µM; 280 compounds, 20% hits; AID 1649
NPY-Y1 agonist = activates human NPY-Y1, counter-screen for NPY-Y1 potentiators | AID 1697 | shares compounds with NPY-Y1 PAM-ag | HEK293 Y1-CNGC, membrane potential fluorescence, agonist mode | 280 compounds, 50% hits | activation, % at 3.6 µM;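 active means percent activation above the mean of DMSO-only control wells plus 3 SD of those wells, cut at about 18% in these data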;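 further: cells challenged with isoproterenol plus Ro 20-1724 with no NPY in test wells; Y1 agonism lowers isoproterenol-driven cAMP and reduces probe fluorescence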
NPY-Y2 agonist = activates human NPY-Y2, counter-screen for NPY-Y1 hits; shares compounds with NPY-Y1 PAM-ag; HEK293 Y2-CNGC, membrane potential fluorescence, agonist mode; activation, % at 3.6 µM; 280 compounds, 67% hits; AID 1698;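 active means activation above the solvent-only control wells' mean plus 3 SD, cut at about 11% in these data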;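 further: agonism lowers cAMP so well fluorescence drops in active wells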
CNGC inh 2 = counter-screen for NPY-Y1 potentiators or agonists: CNG channel inhibitors. shares compounds with NPY-Y1 PAM-ag. HEK293-CNG parental, isoproterenol cAMP, membrane potential fluorescence. inhibition, % at 3.6 µM. 280 compounds, 42% hits. AID 1704;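 active means inhibition above the mean of stimulated solvent-only control wells plus 3 SD, cut at about 22% in these data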
NPY-Y2 pot conf = confirmation of human NPY-Y2 receptor potentiators or agonists | shares compounds with NPY2 pot ag | cell-based NPY-Y2 potentiator/agonist assay | activation, % at 3.6 µM | 450 compounds, 20% hits | AID 1539
NPY-Y1 counter = potentiates or activates NPY-Y1, counter-screen for NPY-Y2 hits; shares compounds with NPY2 pot ag; Y1 HEK293-CNG cells, membrane potential fluorescence; activation, % at 3.6 µM; 450 compounds, 20% hits; AID 1651; in the data active means activation above about 45%;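 further: cells stimulated with submaximal NPY then isoproterenol with phosphodiesterase inhibitor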
NPY-Y1 agonist 2 = counter-screen for NPY-Y2 potentiators: agonists of human NPY-Y1; shares compounds with NPY2 pot ag; AID 1702; activation, % at 3.6 µM; HEK293 Y1-CNGC, membrane potential fluorescence, agonism; 450 compounds, 37% hits;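 active means activation above the mean of DMSO-only control wells plus 3 SD, cut at about 18% in these data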;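 further: cells stimulated with 1 µM isoproterenol plus the PDE inhibitor Ro 20-1724; Y1 agonists lower the membrane potential dye signal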
CNGC inhibitor = cyclic nucleotide gated channel inhibition as counter-screen. HEK293-CNG parental, isoproterenol cAMP, membrane potential fluorescence. inhibition, % at 3.6 µM. shares compounds with NPY2 pot ag. AID 1703. 450 compounds, 32% hits;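 active means inhibition above the control-well mean plus 3 SD of those wells, cut at about 22% in these data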
Y2 agonist ctr = counter-screen for NPY-Y2 potentiators: agonists of human NPY-Y2; shares compounds with NPY2 pot ag; activation, % at 3.6 µM; HEK293 Y2/CNGC cells, membrane potential fluorescence, agonist mode; 450 compounds, 56% hits;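 active means activation above the mean of solvent-only control wells plus 3 SD, cut at about 10% in these data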;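 further: cells stimulated by isoproterenol with no NPY added so direct agonism is tested; agonism lowers probe fluorescence through less cAMP and CNG channel opening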
Numbers stand for hits; – = inactive; · = no result shown. Unless noted, no stated cut-off is given here; in the data, active means activation above about 33%; inactive means the rest.

SMILES	NPY-Y2 antag	NPY-Y1 PAM-ag	bCat nuc transl	NPY2 pot ag	MT stabilize HCS	NPY-Y1 antag	NPY-Y2 pot conf	NPY-Y1 counter	NPY-Y1 agonist 2	CNGC inhibitor	Y2 agonist ctr	others
CCN(CC)S(=O)(=O)c1ccc(NC(=O)CSc2nnc(-c3cccc(OC)c3)n2C)cc1	–	–	–	–	–	–	·	·	·	·	·
COC(=O)CS(=O)(=O)c1ccsc1C(=O)Nc1ccc(F)cc1	·	–	–	–	–	–	·	·	·	·	·
O=C(CNCCC1=CCCCC1)Nc1ccc(N2CCCCCC2)cc1	–	–	–	44.5	–	–	38.7	45.0	36.9	37.6	46.1
COc1ccc(S(=O)(=O)N2CCC(N3CCN(c4ccccc4OC)CC3)CC2)cc1	·	–	–	–	·	·	·	·	·	·	·
O=C(O)CC1(CC(=O)Nc2ccccc2N2CCOCC2)CCCC1	·	–	–	59.1	·	·	–	–	–	–	–
Cc1ccc(O)c(-c2cc(-c3ccccc3[N+](=O)[O-])[nH]n2)c1	–	–	–	35.0	–	–	34.5	–	35.6	33.4	34.5
Cc1noc(C)c1CN1C(=O)NC2(CCc3ccccc3C2)C1=O (centres undefined)	–	–	·	–	–	–	·	·	·	·	·
COc1ccc(Oc2c(Cl)cnn(-c3ccc(C)cc3)c2=O)cc1	–	–	–	–	–	–	·	·	·	·	·
CC(SC(=S)N1CCCC1)C(=O)O (centres undefined)	·	–	–	36.7	–	–	–	–	–	–	12.5
O=C(c1nn2cccnc2c1Cl)N1CCN(c2ccccc2)CC1	–	–	–	–	–	–	·	·	·	·	·
O=C(Nc1cccnc1)c1ccc(COc2ccccc2Cl)o1	–	–	–	–	–	–	·	·	·	·	·
Nc1ccccc1Nc1ccccc1	–	38	–	–	–	–	·	·	·	·	·	NPY-Y1 confirm=–;NPY-Y2 counter=–;NPY-Y1 agonist=–;NPY-Y2 agonist=–;CNGC inh 2=24
O=[N+]([O-])c1ccccc1-c1cc(-c2cc(Cl)ccc2O)n[nH]1	–	–	–	31.1	–	–	49.6	59.4	52.0	54.1	60.4
O=C1c2cccc3cccc(c23)C(=O)N1CCN1CCN(CC(O)COCc2ccc(Cl)cc2)CC1 (centres undefined)	–	37	–	–	–	–	·	·	·	·	·	NPY-Y1 confirm=–;NPY-Y2 counter=46;NPY-Y1 agonist=31;NPY-Y2 agonist=57;CNGC inh 2=47
O=C(Nc1ccc(Br)cc1)c1ccc(F)c(S(=O)(=O)NCc2cccs2)c1	–	–	–	36.1	–	–	–	–	–	–	–
Oc1ccc(Cl)cc1-c1cc(-c2ccco2)[nH]n1	–	–	–	28.7	–	–	–	–	32.6	23.6	31.5
O=S(=O)(Nc1nc2ccccc2nc1Nc1cccc(S(=O)(=O)N2CCCCC2)c1)c1ccccc1	–	–	·	37.9	–	–	74.2	67.6	65.1	44.3	58.3
Cc1cc(C)nc(-n2nc(C)cc2NC(=O)c2cccc(S(=O)(=O)N(C)C)c2)n1	·	·	–	·	·	·	·	·	·	·	·
COC(=O)CSc1nc2ccc(N)cc2s1	·	45	–	–	–	–	·	·	·	·	·	NPY-Y1 confirm=92;NPY-Y2 counter=67;NPY-Y1 agonist=71;NPY-Y2 agonist=64;CNGC inh 2=85
Cc1cc(OCc2nc(-c3ccncc3)no2)cc(C)c1Cl	·	–	–	–	–	–	·	·	·	·	·
COc1nccnc1NS(=O)(=O)c1ccc(NS(=O)(=O)c2ccc(NC(C)=O)cc2)cc1	–	81	·	–	–	–	·	·	·	·	·	NPY-Y1 confirm=–;NPY-Y2 counter=–;NPY-Y1 agonist=–;NPY-Y2 agonist=–;CNGC inh 2=–
CCOc1cc(C(=S)N2CCOCC2)ccc1OS(=O)(=O)c1ccc(NC(C)=O)cc1	–	–	–	32.8	–	–	–	–	–	–	–
CN(C)c1ccc(/C=C(/NC(=O)c2ccccc2)C(=O)N/N=C/c2ccc([N+](=O)[O-])c(O)c2)cc1	–	–	–	33.0	–	–	33.9	–	34.8	25.8	27.3
CCS(=O)(=O)c1ccc2c(c1)N(S(=O)(=O)c1ccc(Cl)cc1)CC(C(=O)O)O2 (centres undefined)	·	–	–	–	–	–	·	·	·	·	·
O=P(OC1CCCCC1)(OC1CCCCC1)C(Nc1ccccc1)c1cccnc1 (centres undefined)	·	–	–	43.7	·	·	–	–	17.4	27.6	19.6
SMILES	NPY-Y2 antag	NPY-Y1 PAM-ag	bCat nuc transl	NPY2 pot ag	MT stabilize HCS	NPY-Y1 antag	NPY-Y2 pot conf	NPY-Y1 counter	NPY-Y1 agonist 2	CNGC inhibitor	Y2 agonist ctr	others
Cc1c(CN(C)C)c2c(n1Cc1ccccc1)C(=O)c1ccc(Br)cc1-2	–	–	–	27.5	–	–	–	–	35.2	24.0	28.7
CC(C)CCOC(=O)C[N+](C)(C)CCOC1CC2CCC1(C)C2(C)C (centres undefined)	·	–	–	–	–	–	·	·	·	·	·
Nc1nc(N2CCCCC2)nc2ccccc12	–	–	–	54.5	–	–	71.5	79.2	43.6	40.1	71.6
Cn1nc(C(=O)NCCOc2ccccc2)c2ccccc2c1=O	·	–	–	–	–	–	·	·	·	·	·
CCOc1ccccc1NS(=O)(=O)c1cn(C)c(=O)n(C)c1=O	·	–	–	–	·	·	·	·	·	·	·
COc1ccc(OC)c(C2=Nn3c(nnc3C3CCCCC3)SC2)c1	–	–	–	–	–	–	·	·	·	·	·
COc1ccc(N(CCCN2C(=O)c3cccc4cccc(c34)C2=O)C(=O)c2ccncc2)cc1	·	42	–	–	–	–	·	·	·	·	·	NPY-Y1 confirm=–;NPY-Y2 counter=–;NPY-Y1 agonist=–;NPY-Y2 agonist=–;CNGC inh 2=–
CCc1ccc(C(=O)NN(C(=O)c2ccc(CC)cc2)C(C)(C)C)cc1	–	–	–	34.9	–	–	43.6	61.0	57.6	46.9	33.6
COC(=O)C(C)Sc1nc(-c2ccc(OC)cc2)nc2c1c(=O)n(C)c(=O)n2C (centres undefined)	–	–	·	–	–	–	·	·	·	·	·
